Data set [1] is described as follows: melting temperature; fluorescence melt of hairpins on a sequencing array, two-state fit, raised by 9.35 °C to match UV melts. As to conditions: sodium 0.088 M. An outline of the steps:
(§1)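 Melting temperature and folding enthalpy were derived from bootstrapped two-state fits. The fitted temperatures were raised by 9.35 °C to agree with UV melts, and four replicates were combined by inverse variance. The underlying data were Cy3 fluorescence images of library hairpins, with annealed Cy3 and quencher oligos, on a sequenced MiSeq flow cell in 50 mM Na-HEPES pH 8.0, 25 mM NaCl, taken in 2.5 °C steps up to 60 °C, normalised to pre-quench Cy3 and to control constructs.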

Data set [2] is described as follows: folding enthalpy; higher = less favourable; fluorescence melt of hairpins on a sequencing array, two-state fit. Conditions: sodium 0.088 M. The method in brief: as §1

Regarding GCTCCCGAAAGGGTAGC ((((((....))).))), in data set [1], the Tm is 54.4 °C. In addition, the folding enthalpy in data set [2] is -32.2 kcal/mol.
For the sequence GCTACGGGAAACTGTGGC ((.((.(....).)).)), in data set [1], the Tm was 41.1 °C. The folding enthalpy in data set [2] was -30.7 kcal/mol.
For the sequence GCGTACTACGC ((((...)))), the Tm in data set [1] worked out at 55.2 °C. Moreover, the folding enthalpy in data set [2] was -24.6 kcal/mol.
As for GTTACGGAAACGTAAC ((((((....)))))), the Tm in data set [1] was found to be 56.8 °C. In data set [2], the folding enthalpy is -38.1 kcal/mol.
Turning to GTAGCCGGAAACGGCCAC ((.((((....)))).)), the Tm in data set [1] amounted to 39.5 °C. In data set [2], the folding enthalpy is -10.2 kcal/mol.
On to GCCAAGCGAAAGCACGGC (((..((....))..))), for which, in data set [1], the Tm amounted to 57.4 °C. The folding enthalpy in data set [2] was -30.4 kcal/mol.
As to GCGGACGAAAGTCGACGC ((((((....)))..))), in data set [1], the Tm was 54.8 °C. Further, the folding enthalpy in data set [2] was -27.3 kcal/mol.
With GATCTCTTACGAGATC ((((((....)))))), in data set [1], the Tm worked out at 52.2 °C. The folding enthalpy in data set [2] is -44.7 kcal/mol.
On the same counts, the results for GCAGAGCGAAAGCCCTGC ((((.((....)).)))) are 63.2 °C and -29.1 kcal/mol.
On to GCTGGCGAAAGCCAAAGC ((((((....)))..))), for which, in data set [1], the Tm stood at 53.5 °C. The folding enthalpy in data set [2] is -18.2 kcal/mol.
With GATCTTCCGAAGATC ((((((...)))))), the Tm in data set [1] amounted to 43 °C. The folding enthalpy in data set [2] was -31.9 kcal/mol.
Turning to GACTGCGAAAGCATCGTC ((((((....)))..))), the Tm in data set [1] was 47.1 °C. Further, the folding enthalpy in data set [2] is -12.2 kcal/mol.
Consider GCGAAGCGAAAGCGTTGC ((.(.((....)).).)), for which, in data set [1], the Tm is 47.7 °C. The folding enthalpy in data set [2] is -12.4 kcal/mol.
GATGCCGGAAACAGCATC (((((.(....).))))): the Tm in data set [1] turned out to be 46 °C. Also, the folding enthalpy in data set [2] is -36.8 kcal/mol.
As for GTTAAGGAAACTTAAC ((((((....)))))), the Tm in data set [1] is 43 °C. Also, in data set [2], the folding enthalpy was -29 kcal/mol.
On the same counts, the results for CGAAAACGGAAACGTTCG (((..(((....)))))) are 37 °C and -19.8 kcal/mol.
Regarding GATTTAGGAAACTAAGTC ((.((((....)))).)), the Tm in data set [1] amounted to 29.6 °C. Besides, the folding enthalpy in data set [2] is -8.37 kcal/mol.
On to GGGGGGGGAAACCCTCCC (((.(((....))).))), for which, in data set [1], the Tm worked out at 59.4 °C. The folding enthalpy in data set [2] was -31.3 kcal/mol.
As for GTGCGGCGAAAGCCCCAC (((.(((....))).))), in data set [1], the Tm amounted to 47.6 °C. Also, the folding enthalpy in data set [2] was -23 kcal/mol.
As for GTCATCGAAAGATTGAC ((((((....))).))), the Tm in data set [1] was 40.7 °C. Moreover, the folding enthalpy in data set [2] was -26.9 kcal/mol.
As to GTTGCCGAAAGGCTAAAC ((((((....)))..))), in data set [1], the Tm stood at 34.5 °C. In data set [2], the folding enthalpy is -9.35 kcal/mol.
As to GTCTTCGGAAACGGAGAC ((((.((....)).)))), in data set [1], the Tm came to 50.4 °C. In data set [2], the folding enthalpy was -39.1 kcal/mol.
Consider GTGTAGGGAAACCTATAC ((.((((....)))).)), for which, in data set [1], the Tm was 38.2 °C. Further, in data set [2], the folding enthalpy was -24.8 kcal/mol.
The corresponding values for GATCCATGTTTGGATC ((((((....)))))) are 53.8 °C and -42.8 kcal/mol.
Take GGAAGTCCGAAAGGATCC (((..(((....)))))): the Tm in data set [1] was 28.7 °C. The folding enthalpy in data set [2] was -11.9 kcal/mol.
GCTCTGCGAAAGCAATGC ((..(((....)))..)): in data set [1], the Tm is 31.6 °C. The folding enthalpy in data set [2] was -10.5 kcal/mol.
The corresponding values for GCGTTGCGAAAGCTCCGC (((..((....))..))) are 54.6 °C and -17.9 kcal/mol.
For the sequence GTTGTCGGAAACGATAGC (.(.(((....))).).), the Tm in data set [1] is 32.4 °C. Moreover, the folding enthalpy in data set [2] was -17.1 kcal/mol.
Regarding GCGAGCTCGAAAGAGCGC (((..(((....)))))), the Tm in data set [1] was found to be 54.9 °C. Besides, the folding enthalpy in data set [2] is -9.24 kcal/mol.
Take GGACTACGAAAGTAATCC (((.(((....))).))): the Tm in data set [1] was found to be 38.7 °C. In addition, in data set [2], the folding enthalpy is -33.4 kcal/mol.
In the case of GATCACGTATGTGATC ((((((....)))))), in data set [1], the Tm was found to be 68.2 °C. Besides, the folding enthalpy in data set [2] was -38.5 kcal/mol.
GAGCCGCGAAAGCGCTC (((.(((....)))))): the Tm in data set [1] was 58.9 °C. In addition, the folding enthalpy in data set [2] is -16.7 kcal/mol.
Regarding GCGTTGGGAAACCAGCGC (((.(((....))).))), the Tm in data set [1] turned out to be 58.3 °C. Also, the folding enthalpy in data set [2] was -45.2 kcal/mol.
With GATCCCTAAGGGATC ((((((...)))))), the Tm in data set [1] came to 60.2 °C. Also, the folding enthalpy in data set [2] was -38.4 kcal/mol.
As for GGCACCGAAAGGTTCGCC ((((((....)))..))), in data set [1], the Tm worked out at 47.7 °C. Also, the folding enthalpy in data set [2] is -20 kcal/mol.
GGATGTGAAAACATCC ((((((....)))))): the Tm in data set [1] was 58.5 °C. The folding enthalpy in data set [2] was -38.3 kcal/mol.
Turning to GCTCGGGGAAACCTGGGC ((.(.((....)).).)), the Tm in data set [1] stood at 45.9 °C. The folding enthalpy in data set [2] is -18.5 kcal/mol.
